{
  "source": "ChEMBL document CHEMBL4732237",
  "about": "“Discovery of 4-alkoxy-2-aryl-6,7-dimethoxyquinolines as a new class of topoisomerase I inhibitors endowed with potent in vitro anticancer activity” (2021)",
  "data": [
    {"tested_on": "LOX IMVI", "experiment": "Growth inhibition of human LOX IMVI cells at 10 uM incubated for 48 hrs by sulforhodamine B assay relative to control", "assay_type": "functional", "conditions": "read-out: GI", "in_short": "(§1)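 NCI-60 single-dose screen. Cells were grown in RPMI 1640 with 5% FBS and 2 mM L-glutamine and plated 24 h before drug addition. Compound was added at one concentration in DMSO-derived medium and incubated for 48 h at 37 °C in 5% CO2. Read-out was SRB protein stain at 515 nm. Result is percent growth versus the no-drug control and the time-zero cell count; values below 0 indicate lethality.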", "units": {"inhibition of growth at 10 µM": "%"}, "values": [
      {"smiles": "COc1cc2nc(-c3ccc(C(F)(F)F)cc3)cc(OCCN3CCCC3)c2cc1OC", "inhibition of growth at 10 µM": 13}
    ]},
    {"tested_on": "SK-MEL-2", "experiment": "Growth inhibition of human SK-MEL-2 cells at 10 uM incubated for 48 hrs by sulforhodamine B assay relative to control", "assay_type": "functional", "conditions": "read-out: GI", "in_short": "(§2)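 NCI one-dose screen. Cells grown in RPMI 1640 with 5% FBS and 2 mM L-glutamine, plated and incubated 24 h at 37 °C, 5% CO2. DMSO-dissolved drug added, then 48 h further incubation. Adherent cells fixed with cold TCA, suspension cells fixed after settling. Stained with 0.4% SRB, absorbance read at 515 nm. Reported as percent growth relative to no-drug control and time-zero cell number.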", "units": {"inhibition of growth at 10 µM": "%"}, "values": [
      {"smiles": "COc1cc2nc(-c3ccc(C(F)(F)F)cc3)cc(OCCN3CCCC3)c2cc1OC", "inhibition of growth at 10 µM": 13}
    ]},
    {"tested_on": "EKVX", "experiment": "Growth inhibition of human EKVX cells at 10 uM incubated for 48 hrs by sulforhodamine B assay relative to control", "assay_type": "functional", "conditions": "read-out: GI", "in_short": "as §1", "units": {"inhibition of growth at 10 µM": "%"}, "values": [
      {"smiles": "COc1cc2nc(-c3ccc(C(F)(F)F)cc3)cc(OCCN3CCCC3)c2cc1OC", "inhibition of growth at 10 µM": 13}
    ]},
    {"tested_on": "SF-268", "experiment": "Growth inhibition of human SF-268 cells at 10 uM incubated for 48 hrs by sulforhodamine B assay relative to control", "assay_type": "functional", "conditions": "read-out: GI", "in_short": "as §2", "units": {"inhibition of growth at 10 µM": "%"}, "values": [
      {"smiles": "COc1cc2nc(-c3ccc(C(F)(F)F)cc3)cc(OCCN3CCCC3)c2cc1OC", "inhibition of growth at 10 µM": 13}
    ]},
    {"tested_on": "HL-60(TB)", "experiment": "Growth inhibition of human HL-60(TB) cells at 10 uM incubated for 48 hrs by sulforhodamine B assay relative to control", "assay_type": "functional", "conditions": "read-out: GI", "in_short": "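NCI-60 one-dose screen: same culture, 48 h drug exposure and SRB read-out. Reported as percent growth relative to no-drug control and to time-zero cell number; 0–100 means growth inhibition, below 0 means lethality.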", "units": {"inhibition of growth at 10 µM": "%"}, "values": [
      {"smiles": "COc1cc2nc(-c3ccc(C(F)(F)F)cc3)cc(OCCN3CCCC3)c2cc1OC", "inhibition of growth at 10 µM": 13}
    ]},
    {"tested_on": "NCI/ADR-RES", "experiment": "Growth inhibition of human NCI/ADR-RES cells at 10 uM incubated for 48 hrs by sulforhodamine B assay relative to control", "assay_type": "functional", "conditions": "read-out: GI", "in_short": "as §2", "units": {"inhibition of growth at 10 µM": "%"}, "values": [
      {"smiles": "COc1cc2nc(-c3ccc(C(F)(F)F)cc3)cc(OCCN3CCCC3)c2cc1OC", "inhibition of growth at 10 µM": 13}
    ]},
    {"tested_on": "SF-539", "experiment": "Growth inhibition of human SF-539 cells at 10 uM incubated for 48 hrs by sulforhodamine B assay relative to control", "assay_type": "functional", "conditions": "read-out: GI", "in_short": "as §2", "units": {"inhibition of growth at 10 µM": "%"}, "values": [
      {"smiles": "COc1cc2nc(-c3ccc(C(F)(F)F)cc3)cc(OCCN3CCCC3)c2cc1OC", "inhibition of growth at 10 µM": 13}
    ]},
    {"tested_on": "BT-549", "experiment": "Growth inhibition of human BT-549 cells at 10 uM incubated for 48 hrs by sulforhodamine B assay relative to control", "assay_type": "functional", "conditions": "read-out: GI", "in_short": "as §1", "units": {"inhibition of growth at 10 µM": "%"}, "values": [
      {"smiles": "COc1cc2nc(-c3ccc(C(F)(F)F)cc3)cc(OCCN3CCCC3)c2cc1OC", "inhibition of growth at 10 µM": 13}
    ]},
    {"tested_on": "SK-MEL-28", "experiment": "Growth inhibition of human SK-MEL-28 cells at 10 uM incubated for 48 hrs by sulforhodamine B assay relative to control", "assay_type": "functional", "conditions": "read-out: GI", "in_short": "as §2", "units": {"inhibition of growth at 10 µM": "%"}, "values": [
      {"smiles": "COc1cc2nc(-c3ccc(C(F)(F)F)cc3)cc(OCCN3CCCC3)c2cc1OC", "inhibition of growth at 10 µM": 13}
    ]},
    {"tested_on": "Hs-578T", "experiment": "Growth inhibition of human HS-578T cells at 10 uM incubated for 48 hrs by sulforhodamine B assay relative to control", "assay_type": "functional", "conditions": "read-out: GI", "in_short": "as §1", "units": {"inhibition of growth at 10 µM": "%"}, "values": [
      {"smiles": "COc1cc2nc(-c3ccc(C(F)(F)F)cc3)cc(OCCN3CCCC3)c2cc1OC", "inhibition of growth at 10 µM": 13}
    ]},
    {"tested_on": "OVCAR-3", "experiment": "Growth inhibition of human OVCAR-3 cells at 10 uM incubated for 48 hrs by sulforhodamine B assay relative to control", "assay_type": "functional", "conditions": "read-out: GI", "in_short": "as §2", "units": {"inhibition of growth at 10 µM": "%"}, "values": [
      {"smiles": "COc1cc2nc(-c3ccc(C(F)(F)F)cc3)cc(OCCN3CCCC3)c2cc1OC", "inhibition of growth at 10 µM": 13}
    ]},
    {"tested_on": "HOP-92", "experiment": "Growth inhibition of human HOP-92 cells at 10 uM incubated for 48 hrs by sulforhodamine B assay relative to control", "assay_type": "functional", "conditions": "read-out: GI", "in_short": "as §1", "units": {"inhibition of growth at 10 µM": "%"}, "values": [
      {"smiles": "COc1cc2nc(-c3ccc(C(F)(F)F)cc3)cc(OCCN3CCCC3)c2cc1OC", "inhibition of growth at 10 µM": 13}
    ]},
    {"tested_on": "SNB-19", "experiment": "Growth inhibition of human SNB-19 cells at 10 uM incubated for 48 hrs by sulforhodamine B assay relative to control", "assay_type": "functional", "conditions": "read-out: GI", "in_short": "as §2", "units": {"inhibition of growth at 10 µM": "%"}, "values": [
      {"smiles": "COc1cc2nc(-c3ccc(C(F)(F)F)cc3)cc(OCCN3CCCC3)c2cc1OC", "inhibition of growth at 10 µM": 13}
    ]},
    {"tested_on": "MDA-MB-468", "experiment": "Growth inhibition of human MDA-MB-468 cells at 10 uM incubated for 48 hrs by sulforhodamine B assay relative to control", "assay_type": "functional", "conditions": "read-out: GI", "in_short": "as §1", "units": {"inhibition of growth at 10 µM": "%"}, "values": [
      {"smiles": "COc1cc2nc(-c3ccc(C(F)(F)F)cc3)cc(OCCN3CCCC3)c2cc1OC", "inhibition of growth at 10 µM": 13}
    ]},
    {"tested_on": "SNB-75", "experiment": "Growth inhibition of human SNB-75 cells at 10 uM incubated for 48 hrs by sulforhodamine B assay relative to control", "assay_type": "functional", "conditions": "read-out: GI", "in_short": "as §2", "units": {"inhibition of growth at 10 µM": "%"}, "values": [
      {"smiles": "COc1cc2nc(-c3ccc(C(F)(F)F)cc3)cc(OCCN3CCCC3)c2cc1OC", "inhibition of growth at 10 µM": 13}
    ]},
    {"tested_on": "K562", "experiment": "Growth inhibition of human K562 cells at 10 uM incubated for 48 hrs by sulforhodamine B assay relative to control", "assay_type": "functional", "conditions": "read-out: GI", "in_short": "as §1", "units": {"inhibition of growth at 10 µM": "%"}, "values": [
      {"smiles": "COc1cc2nc(-c3ccc(C(F)(F)F)cc3)cc(OCCN3CCCC3)c2cc1OC", "inhibition of growth at 10 µM": 13}
    ]},
    {"tested_on": "NCI-H322M", "experiment": "Growth inhibition of human NCI-H322M cells at 10 uM incubated for 48 hrs by sulforhodamine B assay relative to control", "assay_type": "functional", "conditions": "read-out: GI", "in_short": "as §2", "units": {"inhibition of growth at 10 µM": "%"}, "values": [
      {"smiles": "COc1cc2nc(-c3ccc(C(F)(F)F)cc3)cc(OCCN3CCCC3)c2cc1OC", "inhibition of growth at 10 µM": 13}
    ]},
    {"tested_on": "TK-10", "experiment": "Growth inhibition of human TK-10 cells at 10 uM incubated for 48 hrs by sulforhodamine B assay relative to control", "assay_type": "functional", "conditions": "read-out: GI", "in_short": "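NCI one-dose screen across a 59-line panel. Cells were grown in RPMI 1640 with 5% FBS and 2 mM L-glutamine, plated and pre-incubated 24 h, then exposed to drug for 48 h at 37 °C, 5% CO2. Adherent cells were fixed with cold TCA (10% final), stained with 0.4% SRB in 1% acetic acid and read at 515 nm. Result is percent growth relative to no-drug control and time-zero cell count.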", "units": {"inhibition of growth at 10 µM": "%"}, "values": [
      {"smiles": "COc1cc2nc(-c3ccc(C(F)(F)F)cc3)cc(OCCN3CCCC3)c2cc1OC", "inhibition of growth at 10 µM": 13}
    ]}
  ]
}
